Data reported in ChEMBL document CHEMBL5131498, “Synthesis and biological evaluation of orally active prodrugs and analogs of para-aminosalicylic acid (PAS)” (Eur J Med Chem, 2022).
Values after ≈ are worked out from the molar mass of the structure shown.

What was measured:
Format in all cases: functional
[1] = tested on: Mycobacterium tuberculosis; assay: Antimycobacterial activity against multidrug resistant Mycobacterium tuberculosis H37Rv assessed as inhibition of bacterial growth measured after 2 weeks by microbroth dilution method; conditions: 336 h
How it was run: (§1)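 Diluted 1000-fold into 96-well plates with 2-fold serial compound dilutions and incubated at 37 °C for 2 weeks. Growth scored by mirror at 1 and 2 weeks. MIC is the lowest concentration completely inhibiting growth; tested in duplicate. DMSO, isoniazid and linezolid served as controls.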

[2] = tested on: Mycobacterium tuberculosis; assay: Antimycobacterial activity against extensively drug resistant Mycobacterium tuberculosis H37Rv assessed as inhibition of bacterial growth measured after 2 weeks by microbroth dilution method; conditions: 336 h; how it was run: as §1
[3] = tested on: Mycobacterium tuberculosis; assay: Antimycobacterial activity against PAS resistant Mycobacterium tuberculosis H37Rv harboring E153A mutant assessed as inhibition of bacterial growth measured after 2 weeks by microbroth dilution method; how it was run: as §1
[4] = tested on: Mycobacterium tuberculosis; assay: Antimycobacterial activity against PAS resistant Mycobacterium tuberculosis H37Rv harboring S150G mutant assessed as inhibition of bacterial growth measured after 2 weeks by microbroth dilution method; how it was run: as §1
[5] = tested on: Mycobacterium tuberculosis; assay: Antimycobacterial activity against PAS resistant Mycobacterium tuberculosis H37Rv harboring R49W mutant assessed as inhibition of bacterial growth measured after 2 weeks by microbroth dilution method; how it was run: as §1

Which MIC90 [1] does the source give for `Nc1ccc(C(=O)O)c(O)c1` [AMINOSALICYLIC ACID] here?
The MIC90 was 0.2 µM (≈ 0.0306 µg/mL).

What about the MIC90 [2] of the same molecule?
The MIC90 was ≥ 50 µM.

And the MIC90 [3]?
The MIC90 was 12.5 µM (≈ 1.91 µg/mL).

And the MIC90 [4]?
The MIC90 was 12.5 µM (≈ 1.91 µg/mL).

And the MIC90 [5]?
Its MIC90 is 12.5 µM (≈ 1.91 µg/mL).

Which results are given for `CC(=O)NC[C@H]1CN(c2ccc(N3CCOCC3)c(F)c2)C(=O)O1` [LINEZOLID]?
MIC90 [1]: 0.8 µM (≈ 0.27 µg/mL); MIC90 [2]: 0.9 µM (≈ 0.304 µg/mL); MIC90 [3]: 1.9 µM (≈ 0.641 µg/mL); MIC90 [4]: 1.9 µM (≈ 0.641 µg/mL); MIC90 [5]: 1.9 µM (≈ 0.641 µg/mL)

Which results are given for `NNC(=O)c1ccncc1` [ISONIAZID]?
MIC90 [1]: 0.4 µM (≈ 0.0549 µg/mL); MIC90 [2]: 6.3 µM (≈ 0.864 µg/mL); MIC90 [3]: 0.3 µM (≈ 0.0411 µg/mL); MIC90 [4]: 0.3 µM (≈ 0.0411 µg/mL); MIC90 [5]: 0.3 µM (≈ 0.0411 µg/mL)

What does the source list for `Nc1cc(O)c(C(=O)O)cc1F`?
MIC90 [1]: 6.3 µM (≈ 1.08 µg/mL); MIC90 [2]: ≥ 50 µM; MIC90 [3]: >=50 uM; MIC90 [4]: >=50 uM; MIC90 [5]: >=50 uM
